Test results reported in paper PMC7993281 (Clinical and Translational Science, 2020).

What was measured:
[1] = system: glucosylceramide (GlcCer) plasma concentration; assay: MAD study pharmacodynamics: plasma GlcCer; assay type: in vivo, human
Outline: (§1)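 Healthy men and women (1:1), 8 active and 2 placebo per cohort. Oral 30, 100, 300 or 1,000 mg b.i.d. for 7 days. Morning dose after a 10-hour fast, evening dose 2 hours after dinner. Plasma sampled on Days 1, 2, 4 and 7 and at 24, 48 and 72 h after the last dose. Validated LC-MS/MS. Percent change from Day 1 predose.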

[2] = system: non‐lysosomal glucosylceramidase (GBA2) vs glucosylceramide synthase (GCS); assay: Relative inhibitory potency on GBA2 versus GCS; assay type: biochemical
[3] = cited from earlier work
[4] = system: lactosylceramide (LacCer) plasma concentration; assay: MAD study pharmacodynamics: plasma LacCer; assay type: in vivo, human; details: 72 hours after the last dose
Outline: as §1

[5] = MAD study tolerability/safety; assay type: in vivo, human
Outline: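 Healthy men and women aged 18–55 years, BMI 18–30 kg/m2, 8 active and 2 placebo per cohort. Oral 30–1,000 mg b.i.d. for 7 days with staggered dosing. Subjects were confined until 72 h after the last dose, with follow-up at 29–34 days. AEs, vital signs, ECG, physical examination and clinical laboratory tests were recorded and summarised descriptively.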

Multiple-ascending dose = assay type: in vivo, human; details: for Tmax: median (range); for CL renal: urine and plasma
Outline: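 Oral 30, 100, 300 or 1,000 mg b.i.d. for 7 days in healthy men and women, n = 8 active per dose. Plasma sampled for 12 h on Day 1, at trough on Days 2–6, and up to 72 h after the last dose. Urine collected predose Day 1 and 0–12 h on Day 7. Validated LC-MS/MS. Noncompartmental analysis gave AUCτ, accumulation index and CLR.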

[6] = system: globotriaosylceramide (Gb3) plasma concentration; assay: MAD study pharmacodynamics: plasma Gb3; assay type: in vivo, human; details: after last dose
[7] = system: organic cation transporter 2; details: in vitro; ref Idorsia Pharmaceuticals Ltd, unpublished data; cited from earlier work
[8] = Cardiodynamic and exposure-response analysis of QT interval; assay type: in vivo, human
Single-ascending dose = assay type: in vivo, human; details: for Tmax / half-life / CL renal: human, oral; for Tmax / half-life: plasma
Outline: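 Healthy men, single oral 10–2,000 mg after a 10-hour fast. The 300 mg cohort was repeated 30 min after a high-fat, high-calorie breakfast following at least 7 days washout. Plasma sampled up to 48 h; 300 mg urine collected at 0–12, 12–24 and 24–48 h. Validated LC-MS/MS with noncompartmental analysis. Fed/fasted GMR with 90% CI; Tmax compared by nonparametric median difference.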

[9] = MAD 300 mg b.i.d. for 7 days (n = 8)
[10] = Day 7, 30 mg b.i.d., geometric mean (95% CI)
[11] = Day 7, 100 mg b.i.d., geometric mean (95% CI)
[12] = Day 7, 300 mg b.i.d., geometric mean (95% CI)
[13] = Day 7, 1,000 mg b.i.d., geometric mean (95% CI)
[14] = both, human, plasma, oral, 30 mg
[15] = both, human, plasma, oral, 100 mg
[16] = both, human, plasma, oral, 300 mg
[17] = both, human, plasma, oral, 1000 mg b.i.d.

SMILES: CCCCCN1C[C@H](O)[C@@H](O)[C@H](O)[C@@H]1CO [sinbaglustat, (2S,3R,4R,5S)‐2‐(hydroxymethyl)‐1‐pentylpiperidine‐3,4,5‐triol]
- GlcCer during the treatment period ([1]; 30 mg b.i.d.): remained at baseline
- GlcCer increase from baseline concentration ([1]; 30 mg b.i.d., 72 hours after the last dose): 32%
- GlcCer percentage change from baseline ([1]; 100 mg b.i.d., 48 hours after the last dose): –7%
- GlcCer percentage change from baseline ([1]; 300 mg b.i.d., 72 hours after the last dose): –1%
- GlcCer percentage change from baseline ([1]; 1,000 mg b.i.d., 72 hours after the last dose): –19%
- reduction in GlcCer ([1]; highest tested dose (1,000 mg b.i.d.), repeated treatment): 72%
- potency in inhibiting GBA2 relative to GCS [2]: 50 fold
- blood‐brain barrier crossing [3]: crosses the blood‐brain barrier
- LacCer percentage change from baseline ([4]; 30 mg b.i.d.): –8%
- LacCer percentage change from baseline ([4]; 1,000 mg b.i.d.): –33%
- Dizziness (subjects) ([5]; MAD 30 mg b.i.d. (n = 8)): 4
- Headache (subjects) ([5]; MAD 30 mg b.i.d. (n = 8)): 2
- Muscle twitching (subjects) ([5]; MAD 30 mg b.i.d. (n = 8)): 1
- Pain in extremity (subjects) ([5]; MAD 30 mg b.i.d. (n = 8)): 1
- Viral upper respiratory tract (subjects) ([5]; MAD 30 mg b.i.d. (n = 8)): 1
- Total number of AEs ([5]; MAD 30 mg b.i.d. for 7 days (n = 8)): 13
- Dizziness (subjects) ([5]; MAD 100 mg b.i.d. (n = 8)): 2
- Fatigue (subjects) ([5]; MAD 100 mg b.i.d. (n = 8)): 1
- Total number of AEs ([5]; MAD 100 mg b.i.d. for 7 days (n = 8)): 8
- Dizziness (subjects) ([5]; MAD 300 mg b.i.d. (n = 8)): 1
- Headache (subjects) ([5]; MAD 300 mg b.i.d. (n = 8)): 2
- Nausea (subjects) ([5]; MAD 300 mg b.i.d. (n = 8)): 1
- Rash (subjects) ([5]; MAD 300 mg b.i.d. (n = 8)): 1
- Number of subjects with at least 1 AE [5, 9]: 4
- Total number of AEs [5, 9]: 8
- Constipation (subjects) ([5]; MAD 1,000 mg b.i.d. (n = 8)): 1
- Decreased appetite (subjects) ([5]; MAD 1,000 mg b.i.d. (n = 8)): 3
- Diarrhea (subjects) ([5]; MAD 1,000 mg b.i.d. (n = 8)): 2
- Dizziness (subjects) ([5]; MAD 1,000 mg b.i.d. (n = 8)): 3
- Fatigue (subjects) ([5]; MAD 1,000 mg b.i.d. (n = 8)): 2
- Headache (subjects) ([5]; MAD 1,000 mg b.i.d. (n = 8)): 4
- Muscle twitching (subjects) ([5]; MAD 1,000 mg b.i.d. (n = 8)): 1
- Nausea (subjects) ([5]; MAD 1,000 mg b.i.d. (n = 8)): 3
- Palpitations (subjects) ([5]; MAD 1,000 mg b.i.d. (n = 8)): 1
- Vomiting (subjects) ([5]; MAD 1,000 mg b.i.d. (n = 8)): 2
- female subjects reporting headache (of 4) ([5]; MAD 1,000 mg b.i.d., female subjects): 4
- subjects reporting AEs (of 32 treated) ([5]; MAD, all doses): 19
- subjects reporting dizziness (of 32) ([5]; MAD, all doses): 10
- subjects reporting headache (of 32) ([5]; MAD, all doses): 8
- subjects reporting AEs ([5]; MAD, all doses, 32 subjects): 59%
- total AEs reported ([5]; MAD, all doses, 32 subjects): 66
- AI, accumulation index (Multiple-ascending dose; [10]): 1.085 (0.993, 1.185)
- UPE, percentage of dose excreted unchanged in urine (Multiple-ascending dose; [10]): 55.12 (52.08, 58.34) %
- AI, accumulation index (Multiple-ascending dose; [11]): 1.037 (0.930, 1.156)
- UPE, percentage of dose excreted unchanged in urine (Multiple-ascending dose; [11]): 53.55 (44.68, 64.19) %
- AI, accumulation index (Multiple-ascending dose; [12]): 1.101 (1.012, 1.198)
- UPE, percentage of dose excreted unchanged in urine (Multiple-ascending dose; [12]): 48.35 (40.84, 57.24) %
- AI, accumulation index (Multiple-ascending dose; [13]): 1.001 (0.942, 1.064)
- UPE, percentage of dose excreted unchanged in urine (Multiple-ascending dose; [13]): 45.54 (41.54, 49.92) %
- increased exposure (Cmax and AUCτ) in female compared to male subjects (Multiple-ascending dose; all dose groups combined, steady‐state): around 30%
- time to steady‐state concentrations (Multiple-ascending dose; b.i.d. dosing): ≤ 2 days
- accumulation after multiple doses (Multiple-ascending dose; b.i.d. for 7 days): did not accumulate
- AUC (Multiple-ascending dose; [14]): 1.31 µg·h/mL
- AUC(0-t) (Multiple-ascending dose; [14]): 1.21 µg·h/mL
- Cmax (Multiple-ascending dose; both, human, plasma, oral, 30 mg, Cmax, Day 7, 30 mg b.i.d., geometric mean (95% CI)): 0.413 µg/mL
- Tmax (Multiple-ascending dose; both, human, plasma, oral, 30 mg, Day 1, 30 mg b.i.d.): 0.9 h
- Tmax (Multiple-ascending dose; both, human, plasma, oral, 30 mg, Day 7, 30 mg b.i.d.): 0.9 h
- AUC (Multiple-ascending dose; [15]): 4.65 µg·h/mL
- AUC(0-t) (Multiple-ascending dose; [15]): 4.48 µg·h/mL
- Cmax (Multiple-ascending dose; both, human, plasma, oral, 100 mg, Cmax, Day 1, 100 mg b.i.d., geometric mean (95% CI)): 1.34 µg/mL
- Cmax (Multiple-ascending dose; both, human, plasma, oral, 100 mg, Cmax, Day 7, 100 mg b.i.d., geometric mean (95% CI)): 1.27 µg/mL
- Tmax (Multiple-ascending dose; both, human, plasma, oral, 100 mg, Day 1, 100 mg b.i.d.): 0.9 h
- Tmax (Multiple-ascending dose; both, human, plasma, oral, 100 mg, Day 7, 100 mg b.i.d.): 1.3 h
- AUC (Multiple-ascending dose; [16]): 16.8 µg·h/mL
- AUC(0-t) (Multiple-ascending dose; [16]): 15.2 µg·h/mL
- Cmax (Multiple-ascending dose; both, human, plasma, oral, 300 mg, Cmax, Day 1, 300 mg b.i.d., geometric mean (95% CI)): 3.77 µg/mL
- Cmax (Multiple-ascending dose; both, human, plasma, oral, 300 mg, Cmax, Day 7, 300 mg b.i.d., geometric mean (95% CI)): 3.99 µg/mL
- Tmax (Multiple-ascending dose; both, human, plasma, oral, 300 mg, Day 1, 300 mg b.i.d.): 1.4 h
- Tmax (Multiple-ascending dose; both, human, plasma, oral, 300 mg, Day 7, 300 mg b.i.d.): 0.9 h
- AUC (Multiple-ascending dose; [17]): 51.2 µg·h/mL
- AUC(0-t) (Multiple-ascending dose; [17]): 51.2 µg·h/mL
- half-life (Multiple-ascending dose; [17]): 14.7 h
- Cmax (Multiple-ascending dose; both, human, plasma, oral, 1000 mg b.i.d., Cmax, Day 1, 1,000 mg b.i.d., geometric mean (95% CI)): 10.6 µg/mL
- Cmax (Multiple-ascending dose; both, human, plasma, oral, 1000 mg b.i.d., Cmax, Day 7, 1,000 mg b.i.d., geometric mean (95% CI)): 10.4 µg/mL
- Tmax (Multiple-ascending dose; both, human, plasma, oral, 1000 mg b.i.d., Day 1, 1,000 mg b.i.d.): 1.45 h
- Tmax (Multiple-ascending dose; both, human, plasma, oral, 1000 mg b.i.d., Day 7, 1,000 mg b.i.d.): 2 h
- CL renal (Multiple-ascending dose; both, human, oral, 30 mg): 211 mL/min
- CL renal (Multiple-ascending dose; both, human, oral, 100 mg): 192 mL/min
- CL renal (Multiple-ascending dose; both, human, oral, 300 mg): 144 mL/min
- CL renal (Multiple-ascending dose; both, human, oral, 1000 mg b.i.d.): 148 mL/min
- dose excreted unchanged in urine (Multiple-ascending dose; doses ranging from 30 to 1,000 mg b.i.d.): ~ 50%
- Cmax (Multiple-ascending dose; female, human, plasma, oral, 1000 mg b.i.d., geometric mean Cmax in women, female subjects, 1,000 mg b.i.d. cohort, day 7): 12 µg/mL
- Gb3 mean percentage change from baseline after treatment stop [6]: remained stable for 3 days after treatment stop
- organic cation transporter 2 interaction [7]: a substrate and an inhibitor
- effect on QTcF, HR, PR, and QRS intervals ([8]; change‐from‐baseline and placebo‐adjusted change‐from‐baseline): no clinically relevant effect
- slope of concentration–ΔΔQTcF relationship ([8]; linear mixed‐effects model, 90% CI −0.00008 to 0.00056, statistically nonsignificant): 0.0002 ms per ng/mL
- treatment effect‐specific intercept ([8]; linear mixed‐effects model, nonstatistically significant): -2.7 ms
- fraction of dose excreted unchanged in urine (Single-ascending dose; 300 mg single dose): About half
- median difference in Tmax, fed vs fasted (Single-ascending dose; 300 mg single dose, high‐fat, high‐calorie meal, 90% CI 0.50–1.70): 1 h
- Tmax (Single-ascending dose; 100 mg, single dose 100 mg, fasted, median (range)): 1.4 h
- Tmax (Single-ascending dose; 300 mg, single dose 300 mg fasted, median (range)): 0.9 h
- Tmax (Single-ascending dose; 300 mg, single dose 300 mg fed, median (range)): 2.25 h
- half-life (Single-ascending dose; 1000 mg): 11.6 h
- Tmax (Single-ascending dose; 1000 mg, single dose 1,000 mg, fasted, median (range)): 1.5 h
- Tmax (Single-ascending dose; 2000 mg, single dose 2,000 mg, fasted, median (range)): 2 h
- CL renal (Single-ascending dose; urine and plasma, 300 mg): 225 mL/min
- CL renal (Single-ascending dose; male, plasma and urine, 300 mg): 225 mL/min
- half-life (Single-ascending dose; male): ~12 h
- Tmax (Single-ascending dose; male, across single doses 10 to 2,000 mg): 0.9 to 2 h
- duration of distribution phase (Single-ascending dose; single dose): ~ 24 hours
- UPE, percentage of dose excreted unchanged in urine (Single-ascending dose; single dose 300 mg fasted, geometric mean (95% CI)): 48.74 (43.53, 54.59) %
